Data as given in ChEMBL document CHEMBL1129316, “Inhibitors of human immunodeficiency virus type 1 protease containing 2-aminobenzyl-substituted 4-amino-3-hydroxy-5-phenylpentanoic acid: synthesis, activity, and oral bioavailability” (J Med Chem, 1996).
≈ marks a conversion by molar mass, not a printed value.

Legend:
[1] = Oral Bioavailability was measured as area-under-curve(AUC) value at dose 125 mg/kg; b denotes No compound detectable in blood above the detection limit of 0.1 uM; assay type: ADME, organism-based; conditions: in vivo
How it was run: (§1)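 Female Balb/c mice, fasted 24 h before and during the study, water ad libitum. Dosed by oral gavage at 125 mg/kg in a liquid formulation. Heparinized whole blood sampled at various times, methanol-extracted, cleaned on sulfobenzyl SPE, then RP-C18 HPLC with UV at 200 nm against an internal standard. Cmax taken as observed; AUC calculated. Detection limit 0.1 µM.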

[2] = Solubility (phosphate-buffered saline, pH =7.4); assay type: physicochemical; conditions: read-out: S
How it was run: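 About 1 mg of lyophilized amorphous inhibitor in 1 mL PBS (pH 7.4), vortexed 1 min and sonicated 30 min at 37 °C. Filtered, then centrifuged at 100 000 rpm for 30 min. Supernatant run on RP-C18 HPLC (10 mM NH4OAc/CH3CN 50/50, UV 210 nm) and quantified by external standard. Minimum detectable 0.1 µg/mL.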

[3] = molecular target: T1, Human immunodeficiency virus type 1 protease (Human immunodeficiency virus 1, UniProt Q72874); test: Binding affinity against HIV-1 protease
How it was run: (§2)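 Recombinant HIV-1 PR expressed in E. coli JM105 and purified to homogeneity. Enzyme incubated at 37 °C in 0.1 M MES, 0.37 M NaCl, 4 mM EDTA, pH 6.25, with 280 µM chromogenic nonapeptide substrate (pNph). Initial rates taken from the absorbance decrease at 298 nm. IC50 fitted, then Ki = (IC50 − Et/2)/(1 + S/Km). Mean of two determinations; DMSO ≤5%.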

[4] = tested on: Human immunodeficiency virus 1; test: Antiviral activity against HIV-1, IIIB, in MT-4 Cells; assay type: functional, organism-based; conditions: Human immunodeficiency virus 1, MT4
How it was run: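 HIV-1 strain IIIB-induced cytopathic effect in HTLV-I-transformed MT4 cells. Virus adsorbed to cells at 1 × 10⁶ cells/mL, 37 °C, 1 h. Compounds added postadsorption, final 1 × 10⁵ cells/mL. Inoculum set to kill 90% of cells in 5 days. Mock-infected and compound-only controls run. DMSO ≤0.3%, medium with 10% FBS. Viability read by MTT after 5 days. Mean of repeat determinations.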

[5] = Oral Bioavailability was measured as Maximal observed concentration (Cmax) value at dose 125 mg/kg; b denotes No compound detectable in blood above the detection limit of 0.1 uM; assay type: ADME, organism-based; set-up: dose 125 mg/kg, route oral; conditions: in vivo; how it was run: as §1
[6] = Oral Bioavailability was measured as Maximal observed concentration (Cmax) value at dose 125 mg/kg;b = No compound detectable in blood above the detection limit of 0.1 uM; assay type: ADME, organism-based; set-up: dose 125 mg/kg, route oral; conditions: in vivo; how it was run: as §1
[7] = Oral Bioavailability was measured as area-under-curve(AUC) value at dose 125 mg/kg;b = No compound detectable in blood above the detection limit of 0.1 uM; assay type: ADME, organism-based; conditions: in vivo; how it was run: as §1
[8] = Oral Bioavailability was measured as area-under-curve(AUC) value at dose 125 mg/kg; b = No compound detectable in blood above the detection limit of 0.1 uM; assay type: ADME, organism-based; conditions: in vivo; how it was run: as §1
[9] = Oral Bioavailability was measured as Maximal observed concentration (Cmax) value at dose 125 mg/kg; b = No compound detectable in blood above the detection limit of 0.1 uM; assay type: ADME, organism-based; set-up: dose 125 mg/kg, route oral; conditions: in vivo; how it was run: as §1
[10] = molecular target: T1, Human immunodeficiency virus type 1 protease; test: Binding affinity against HIV-1 protease (HIV-1 PR); d indicates no activity at 3 uM; how it was run: as §2
MT4 = test: Antiviral Activity against HIV-1, IIIB, in MT-4 Cells; d indicates no activity at 3 uM; assay type: functional, cell-based, Homo sapiens
How it was run: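 MT4 cells infected with HIV-1 IIIB; virus adsorbed at 1 × 10⁶ cells/mL, 37 °C, 1 h, then plated at 1 × 10⁵ cells/mL with compound added postadsorption. Inoculum set to kill 90% of cells in 5 days. Incubated 5 days; viability of infected and mock-infected cells by MTT, read spectrophotometrically. Medium with 10% FBS; DMSO ≤0.3%. Values given as mean ± SD, n in parentheses.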

CC(C)(C)[C@H](NC(=O)OCc1ccccc1)C(=O)N[C@@H](Cc1ccccc1)[C@@H](O)[C@@H](NCc1ccc(CNC(=O)CCc2nc3ccccc3[nH]2)cc1)C(=O)N[C@@H]1c2ccccc2C[C@H]1O
AUC [1]: No compound detectable | solubility [2]: < 1 µM | Ki [3]: 4.1 nM | IC50 [4]: 161 nM | Cmax [5]: No compound detectable

COc1ccc(CN[C@@H](C(=O)NC2c3ccccc3C[C@H]2O)[C@H](O)[C@H](Cc2ccccc2)NC(=O)[C@@H](NC(=O)/C=C/c2ccc(OC)c(O)c2)C(C)(C)C)cc1 (stereo not given in full)
Cmax [6]: No compound detectable | AUC [7]: No compound detectable | Ki [3]: 5.8 nM | IC50 [4]: 125 nM

CC(C)(C)[C@H](NC(=O)OCc1ccccc1)C(=O)N[C@@H](Cc1ccccc1)[C@@H](O)[C@@H](NCc1ccc(CNC(=O)OCc2ccccc2)cc1)C(=O)N[C@H]1c2ccccc2C[C@H]1O
solubility [2]: < 1 µM | AUC [8]: No compound detectable | Cmax [6]: No compound detectable | IC50 [4]: 142 nM

COc1ccc(CN[C@@H](C(=O)N[C@H]2c3ccccc3C[C@H]2O)[C@H](O)[C@H](Cc2ccccc2)NC(=O)[C@@H](NC(=O)CCc2nc3ccccc3[nH]2)C(C)(C)C)cc1
solubility [2]: 12.2 µM (≈ 9.28 µg/mL) | AUC [8]: No compound detectable | Cmax [9]: No compound detectable | Ki [3]: 9.4 nM | IC50 [4]: 98 nM

CC(C)(C)[C@H](NC(=O)OCc1ccccc1)C(=O)N[C@@H](Cc1ccccc1)[C@@H](O)[C@@H](NCc1ccc(OCCN2CCOCC2)cc1)C(=O)N[C@H]1c2ccccc2C[C@H]1O
solubility [2]: 14.5 µM (≈ 11.9 µg/mL) | AUC [8]: No compound detectable | Cmax [9]: No compound detectable | Ki [3]: 9.5 nM | IC50 [4]: 47 nM

CC(C)(C)[C@H](NC(=O)OCc1ccccc1)C(=O)N[C@@H](Cc1ccccc1)[C@@H](O)[C@@H](NCc1ccc(CNC(=O)Nc2ccccc2)cc1)C(=O)N[C@H]1c2ccccc2C[C@H]1O
solubility [2]: < 1 µM | AUC [7]: No compound detectable | Cmax [9]: No compound detectable | Ki [3]: 3.3 nM | IC50 [4]: 175 nM

COc1ccc(CN[C@@H](C(=O)N[C@H](CO)c2ccccc2)[C@H](O)[C@H](Cc2ccccc2)NC(=O)OC(C)(C)C)cc1
Ki [10]: No activity | IC50 (MT4): No activity
